Screens: PubChem, Johns Hopkins Ion Channel Center
KCNK3 block = human KCNK3 channel inhibition, primary screen; CHO-KCNK3 thallium flux, FluxOR fluorescence; hits give low values; actives 0.84% (n = 340,000); O14649; AID 602410; B-score at 10 µM;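 active = B-score under library mean minus 4 SD, starting fluorescence ratio at most library mean plus 5 SD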;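 note: more negative B-score means stronger inhibition of thallium flux through KCNK3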
hERG rescue = hERG (human) protection from proarrhythmic block; Q12809; CHO-hERG, FluxOR thallium flux, dofetilide IC70 present; activation (rescue from dofetilide block), less the hit threshold, % at 10 µM; actives 0.51% (n = 310,000);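 active = activation above the mean of controls blocked by dofetilide plus 5 SD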;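 note: thallium influx through hERG after potassium depolarization seen as dye fluorescence rise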
Target sequence (Q12809 whole entry, looked up): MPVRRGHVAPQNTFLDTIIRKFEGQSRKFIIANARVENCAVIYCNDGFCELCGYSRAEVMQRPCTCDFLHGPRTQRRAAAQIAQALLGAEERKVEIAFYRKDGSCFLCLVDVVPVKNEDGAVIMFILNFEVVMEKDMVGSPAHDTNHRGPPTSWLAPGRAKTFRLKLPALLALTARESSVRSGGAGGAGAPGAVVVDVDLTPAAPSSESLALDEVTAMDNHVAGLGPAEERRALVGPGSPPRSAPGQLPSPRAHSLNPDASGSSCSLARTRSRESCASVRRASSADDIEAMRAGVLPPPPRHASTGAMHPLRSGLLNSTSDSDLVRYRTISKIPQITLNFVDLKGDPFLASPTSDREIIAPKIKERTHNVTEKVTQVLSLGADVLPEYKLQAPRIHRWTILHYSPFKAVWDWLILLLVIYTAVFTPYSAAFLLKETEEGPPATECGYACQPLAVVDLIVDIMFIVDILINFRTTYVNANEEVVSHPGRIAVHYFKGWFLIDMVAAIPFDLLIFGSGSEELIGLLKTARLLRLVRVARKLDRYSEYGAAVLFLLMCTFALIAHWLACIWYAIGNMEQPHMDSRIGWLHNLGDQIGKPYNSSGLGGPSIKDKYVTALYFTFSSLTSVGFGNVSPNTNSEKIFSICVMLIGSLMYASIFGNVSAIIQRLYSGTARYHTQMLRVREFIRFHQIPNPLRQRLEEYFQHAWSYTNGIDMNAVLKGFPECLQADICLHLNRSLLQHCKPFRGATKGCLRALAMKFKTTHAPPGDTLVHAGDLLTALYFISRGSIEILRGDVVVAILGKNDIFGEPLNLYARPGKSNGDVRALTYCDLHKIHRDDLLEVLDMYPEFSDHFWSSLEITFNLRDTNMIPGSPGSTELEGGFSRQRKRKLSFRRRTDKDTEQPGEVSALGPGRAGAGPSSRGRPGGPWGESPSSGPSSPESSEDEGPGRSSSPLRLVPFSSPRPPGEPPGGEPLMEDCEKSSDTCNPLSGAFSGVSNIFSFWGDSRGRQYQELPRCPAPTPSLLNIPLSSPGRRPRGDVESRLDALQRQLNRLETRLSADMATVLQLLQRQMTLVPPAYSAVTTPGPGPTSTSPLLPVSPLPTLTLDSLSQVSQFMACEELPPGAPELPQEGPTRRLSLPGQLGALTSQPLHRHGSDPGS
KCNK9 inh = blocks the human KCNK9 two-pore domain potassium channel; Q9NPC2; HEK293 KCNK9, FluxOR thallium flux fluorescence; hits give low values; B-score at 10 µM; actives 1.2% (n = 310,000); AID 488922;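 active = ratio B-score over 3 SD below the library mean, with starting fluorescence within 5 SD of its mean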;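 note: negative B-score means less thallium flux so channel inhibition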
KCNQ1 inh = blocks the human KCNQ1 potassium channel; CHO-K1 KCNQ1, FluxOR thallium flux fluorescence; hits give high values; P51787; actives 1.3% (n = 310,000); B-score at 10 µM;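 active = compounds whose thallium flux B-score, printed positive for inhibition, exceeds three library SD while starting fluorescence stays within three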;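 note: channel opened by potassium depolarization with thallium stimulus after 20 min compound exposure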
KCNQ1 pot = potentiators or activators of human KCNQ1 potassium channel | actives 0.35% (n = 310,000) | AID 2648 | B-score at 10 µM | CHO-K1 KCNQ1, thallium flux FluxOR fluorescence; hits give high values;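 active = fluorescence ratio B-score, a plate-corrected score, at least three library SD, with initial intensity B-score within 5 SD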
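Schedule – 37 °C overnight plating, 90-min dark dye load, 20-min compound pretreatment · System – stable KCNQ1 CHO-K1 line · Probe or stimulus – thallium- and potassium-containing depolarizing buffer · Measured by – kinetic FluxOR fluorescence, 10 s baseline plus 110 s post-stimulus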
Kir21 block = Kir2.1 (mouse) channel inhibition. P35561. HEK293-Kir2.1, FluxOR thallium flux fluorescence; hits give low values. B-score at 10 µM. actives 0.85% (n = 310,000). AID 1672;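 active = fluorescence ratio B-score at or below minus 3 SD of library scores, with starting-brightness B-score within 2 SD, cut at about -4.2 in these data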;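 note: channel flux triggered by added potassium and thallium sulfate stimulus; B-score of peak minus minimum fluorescence over baseline after thallium stimulus; more negative B-score means stronger Kir2.1 block with less thallium influx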
KCNK9 block conf = confirmation of human KCNK9 potassium channel inhibitors. shares compounds with KCNK9 inh. HEK293 KCNK9 cells, FluxOR thallium flux fluorescence. inhibition, % at 10 µM. actives 43% (n = 4,900);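 active = thallium signal inhibited by more than 5 SD of the compound-free buffer control wells, on both duplicate plates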
Kir21 sel = tests whether KCNK9 modulators also affect mouse Kir2.1. shares compounds with KCNK9 inh. Kir2.1 cells, FluxOR thallium flux fluorescence. inhibition, % at 10 µM. actives 4% (n = 4,900). AID 492993;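 active = thallium signal drop more than 5 SD beyond the mean of the no-compound control wells, seen in both duplicate plates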;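 note: signal is fluorescence rise after thallium addition divided by baseline fluorescence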
HEK293 Tl ctr = second check of KCNK9 modulator effects in non-induced HEK293 cells; shares compounds with KCNK9 inh; FluxOR thallium flux; inhibition, % at 10 µM; actives 40% (n = 4,900); AID 492997;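 active = thallium signal drop beyond 5 SD of the untreated control mean, on both duplicate plates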
KCNK3 confirm = human KCNK3 channel inhibition, confirmation assay; CHO-KCNK3 thallium flux, FluxOR fluorescence; 0% buffer, 100% carvedilol maximal block; ratio percent of control, % at 10 µM; AID 651638; actives 99% (n = 2,400); shares compounds with KCNK3 block;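 active = ratio percent of control, averaged over triplicates, above buffer control mean plus 5 SD, cut at about 64% in these data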;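 note: ratio is the fluorescence rise from min to max over baseline after thallium stimulus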
KCNK3 uninduced = counter-screen for KCNK3 inhibitors: effect in non-induced cells. shares compounds with KCNK3 block. actives 40% (n = 2,400). non-induced KCNK3 parental cells, FluxOR thallium flux; hits give low values. thallium flux ratio (lower = more inhibition) at 10 µM;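 active = thallium flux ratio, averaged over three wells, more than 5 SD below the buffer control mean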;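 note: host cells are CHO cells without KCNK3 induction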
Numbers stand for hits; . = inactive; / = no result shown. A selection: hits, their analogues and other compounds. The true share with any hit is near 3.7%.

SMILES	KCNK3 block	hERG rescue	KCNK9 inh	KCNQ1 inh	KCNQ1 pot	Kir21 block	KCNK3 confirm	KCNK3 uninduced	others
O=C(Cc1ccccc1)N1CCN(Cc2ccc(F)cc2)CC1	.	.	.	.	.	.	/	/
O=C(NCc1ccccc1)c1cccn(Cc2ccccc2)c1=O	-9.78	.	.	.	.	.	108.0	.
CC(CC(C)(C)N1CC1)=NO	.	/	/	/	/	/	/	/
Cc1ccc(NP(=O)(Oc2ccccc2)Oc2ccccc2)cc1	.	/	/	/	/	/	/	/
Cc1ccc(-n2nc(C)c3c2NC(=O)CSC3c2ccc3c(c2)OCO3)cc1 (stereo unspecified)	.	.	-13	.	.	.	/	/	KCNK9 block conf=36%;Kir21 sel=.;HEK293 Tl ctr=31%
CCN(CC)S(=O)(=O)c1cccc(N=Nc2c(O)n(CC)c(=S)n(CC)c2=O)c1	-11.5	.	-6.76	.	.	.	117.3	.
CCN(CC)C(=O)c1ccc(NC(=O)Nc2ccccc2F)cc1	-9.14	.	.	.	.	.	84.7	0.157
Clc1ccc(C(Cn2ccnc2)OCc2csc3c(Cl)cccc23)c(Cl)c1 (stereo unspecified)	-11.6	/	/	/	/	/	105.3	0.156
O=c1[nH]c(=O)n(-c2ccccc2F)c(O)c1/C=C1\C=Nc2ccccc21	.	.	.	.	.	.	/	/
CC(C)(C#CC(=O)O)OOC(c1ccccc1)(c1ccccc1)c1ccccc1	.	.	.	.	.	.	/	/	KCNK9 block conf=.;Kir21 sel=.;HEK293 Tl ctr=.
FC(F)(F)c1cccc(-n2nnnc2C2(N3CCOCC3)CCCCC2)c1	.	.	-10	.	.	.	/	/	KCNK9 block conf=42%;Kir21 sel=.;HEK293 Tl ctr=35%
Cc1nc2ccc(Cl)cc2c(=O)n1-c1ccccc1Cl	.	.	.	.	.	.	/	/
CCCCCCn1c(=O)c(C(=O)Nc2c(C)n(C)n(-c3ccccc3)c2=O)c(O)c2ccccc21	.	.	.	.	.	.	/	/	KCNK9 block conf=.;Kir21 sel=.;HEK293 Tl ctr=.
Cc1c(N=Nc2c(O)n(Cc3ccccc3)c(=O)[nH]c2=O)c(=O)n(-c2ccccc2)n1C	.	.	.	.	.	.	/	/
COc1cc(CN2CC=C(c3ccc(F)cc3)CC2)cc(OC)c1	.	.	.	.	.	.	/	/
S=C1NCCN1	.	.	.	.	.	.	/	/
Cc1ccc(-c2cc(-c3ccc(C)cc3)[n+](-c3ccccc3)c(-c3ccc(C)cc3)c2)cc1	-17.8	.	-19.5	9	.	-12.2	/	/	KCNK9 block conf=76.0%;Kir21 sel=84.0%;HEK293 Tl ctr=.
CC(NC1=NCCS1)c1ccccc1 (stereo unspecified)	.	.	.	.	.	.	/	/
CC(C)CCNC(=O)c1cc(C(=O)c2cc(Br)ccc2O)cn(CCC(C)C)c1=O	-11.4	.	.	.	.	.	102.7	.
CC1(C)CC(n2[nH]c(=O)c3c2NC(=O)CSC3c2ccc(F)cc2)CCO1 (stereo unspecified)	.	.	.	.	.	.	/	/
Cc1nc(SCc2c(Cl)cccc2Cl)nc(OC(=O)N(C)C)c1C	.	.	.	.	.	.	/	/
Clc1ccc(CCC(Cn2ccnc2)Sc2c(Cl)cccc2Cl)cc1 (stereo unspecified)	-14.4	/	/	/	/	/	119.7	0.153
Cc1ccc(CN2CCCN(Cc3ccc(C)cc3)S2(=O)=O)cc1	.	.	.	.	.	.	/	/	KCNK9 block conf=.;Kir21 sel=.;HEK293 Tl ctr=.
O=C(Nc1ccc2ccccc2c1)c1nn(C23CC4CC(CC(C4)C2)C3)cc1Br	.	.	.	.	.	.	/	/	KCNK9 block conf=.;Kir21 sel=.;HEK293 Tl ctr=.
Cc1ccc(CN2CCCN(Cc3ccccc3C)S2(=O)=O)cc1	-10.3	.	-6.82	.	.	.	121.3	.
SMILES	KCNK3 block	hERG rescue	KCNK9 inh	KCNQ1 inh	KCNQ1 pot	Kir21 block	KCNK3 confirm	KCNK3 uninduced	others
CCOc1cc2c(cc1OCC)-n1cccc1C(c1cccc([N+](=O)[O-])c1)NC2 (stereo unspecified)	.	.	.	.	.	.	/	/
CCN(CC)C(=O)c1ccc(NC(=O)CCCSc2ccccc2)cc1	.	.	.	.	.	.	/	/
CSc1ncc(CN2CCCC(C(=O)c3sccc3C)C2)cn1 (stereo unspecified)	.	.	.	.	.	.	/	/	KCNK9 block conf=.;Kir21 sel=.;HEK293 Tl ctr=.
Cc1ccsc1C(=O)C1CCCN(Cc2cc3ccccc3o2)C1 (stereo unspecified)	.	.	.	.	.	.	/	/	KCNK9 block conf=.;Kir21 sel=.;HEK293 Tl ctr=.
COc1ccc(N=Cc2c(O)n(Cc3ccccc3)c(=S)[nH]c2=O)c(OC)c1	-8.73	.	.	6	.	.	151.3	.
CC(C)n1c(=O)c(C=Nc2ccc(F)cc2)c(O)n(Cc2ccco2)c1=O	.	.	.	.	.	.	/	/	KCNK9 block conf=.;Kir21 sel=.;HEK293 Tl ctr=.
CCCCn1c(=O)c(C(=O)Nc2ccccn2)c(O)c2ccccc21	-8.72	.	.	7	.	.	104.0	0.142
COc1ccccc1CC(=O)N1CCN(CCc2ccccc2)CC1	.	.	.	.	.	.	/	/
O=C(c1ccc2c(c1)OCO2)C1CCCN(Cc2c(F)cccc2Cl)C1 (stereo unspecified)	.	.	.	.	.	.	/	/	KCNK9 block conf=.;Kir21 sel=.;HEK293 Tl ctr=.
COC(=O)Cn1cc(C(=O)c2ccccc2F)c2ccccc21	.	.	.	.	.	.	/	/
CN1C2CCC1C(C(=O)O)C(O)C2 (stereo unspecified)	.	/	/	/	/	/	/	/
O=C(Nc1ccccc1)c1c(O)c2c(n(Cc3ccco3)c1=O)CCCC2	.	.	.	.	.	.	/	/
COc1ccc(C2=NCC(=O)N(CC(=O)NCc3ccco3)c3sc4c(c32)CCCC4)cc1	-8.88	.	.	.	.	.	104.3	.
